Screens as filed in PubChem BioAssay.
A selection: hits, their analogues and other compounds. The true share with any hit is near 2.3%.
MEKK3 PB1 HTS: modulators of MEKK3-MEK5 PB1 binding, primary screen, biochemical, wildtype MEKK3, multiplex bead flow cytometry, Alexa488-MEK5. binding response (% of control), % at 10 µM. AID 1529, 2009. 290,000 tested, 1.4% active. bead-based flow cytometry, Alexa488-MEK5 binding to MEKK3; actives lie on both sides; 0 = blocked by unlabeled MEK5, 100 = vehicle;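 active = binding response more than 3 SD above or below the average of its plate-row segment, actives on both sides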;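 also: Alexa488 bead fluorescence after subtracting the streptavidin-only scavenger bead signal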
Target sequence (Q99759 whole entry, looked up): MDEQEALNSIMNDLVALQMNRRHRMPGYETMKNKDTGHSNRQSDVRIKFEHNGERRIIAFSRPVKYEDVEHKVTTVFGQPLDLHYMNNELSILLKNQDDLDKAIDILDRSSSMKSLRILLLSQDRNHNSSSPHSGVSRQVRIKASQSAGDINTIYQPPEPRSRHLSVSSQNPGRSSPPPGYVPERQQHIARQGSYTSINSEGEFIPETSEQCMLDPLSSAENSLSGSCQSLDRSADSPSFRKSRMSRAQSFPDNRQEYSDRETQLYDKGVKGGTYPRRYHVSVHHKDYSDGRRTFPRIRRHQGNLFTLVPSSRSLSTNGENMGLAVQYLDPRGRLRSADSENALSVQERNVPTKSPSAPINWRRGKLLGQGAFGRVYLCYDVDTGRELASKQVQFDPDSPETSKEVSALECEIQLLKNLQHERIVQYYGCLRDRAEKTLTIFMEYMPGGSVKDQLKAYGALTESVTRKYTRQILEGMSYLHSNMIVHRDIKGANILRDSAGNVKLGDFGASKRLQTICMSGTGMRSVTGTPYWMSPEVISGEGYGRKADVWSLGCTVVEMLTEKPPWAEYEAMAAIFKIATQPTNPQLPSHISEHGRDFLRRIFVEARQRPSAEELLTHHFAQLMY
MEKK2 WT-MEK5: modulators of MEK5 binding to wildtype MEKK2, primary screen, biochemical, multiplex bead flow cytometry, Alexa488-MEK5. Mitogen-activated protein kinase kinase kinase 2 (Homo sapiens), Q9Y2U5. Alexa488-MEK5 binding to MEKK2 WT; actives lie on both sides. binding response (% of control), % at 10 µM. 290,000 tested, 1.1% active. AID 1531, 2009; in the data active = binding response below about 67% or above about 130%
Arrestin-AP2 inh: inhibitors of beta-arrestin/AP2 binding, primary screen, biochemical, GPCR trafficking, flow cytometry. beta-arrestin 1 C-terminal peptide binding to AP2 beta2-adaptin appendage (human). FITC-arrestin peptide / GST-AP2 beads; AP2 beta2 appendage carries R879A mutation. inhibition, % at 10 µM. 340,000 tested, 0.31% active;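 active = inhibition above a set limit, near 3 SD of compounds lacking own fluorescence, cut at about 54% in these data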;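 also: plate controls were DMSO wells for no effect and 5 µM unlabelled arrestin peptide for full effect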
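system = GST-tagged AP2 beta2-adaptin appendage (R879A) on 4 µm glutathione beads | reagent = FITC-labelled arrestin peptide probe, 50 nM final | schedule = compound with beads 12 min RT, then probe 1 h RT | signal = HyperCyt-sampled flow cytometry, FL1 channel, ex 488/em 535 nm | read-out = percent response from loss of bead-bound FITC fluorescence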
MEKK2 mut-MEK5: MEK5 binding signal on mutant MEKK2 PB1, primary screen, biochemical, multiplex bead flow cytometry, Alexa488-MEK5 | Alexa488-MEK5 binding to MEKK2 mutant | AID 1530, 2009 | percent response, % at 10 µM | 290,000 tested, 0.35% active; in the data active = percent response above about 24%, passing the limit was not always enough
Numbers without * were called inactive; · = no result shown; [ ] = remark or other dose.

SMILES	MEKK3 PB1 HTS	MEKK2 WT-MEK5	Arrestin-AP2 inh	MEKK2 mut-MEK5
COc1ccc(C(NC(=O)CN2CCCCCC2)c2ccc(OC)cc2)cc1	100.0	102.0	0.8	6.0
COc1ccc2[nH]c(=O)c(CN(C(=O)c3cccnc3)c3ccc(C)cc3C)cc2c1	102.0	-3.0*	-5.6	4.0
Cc1cccc(OCC(=O)Nc2c3c(nn2C(C)(C)C)CS(=O)(=O)C3)c1	106.0	113.0	24.1	11.0
Cc1c(C)n(C)c2ccc(C(=O)NCCCN3CCN(c4ccc(F)cc4)CC3)cc12	98.0	134.0*	37.5	7.0
CCC1C(=O)N=C(SCC(=O)Nc2ccc(C)cc2)N(c2ccccc2)C1=O (stereo not given)	103.0	102.0	-0.6	-1.0
C=CCNC(=O)CSc1nc2cc(C(=O)OCC)ccc2n1CC	107.0	106.0	1.3	7.0
OC(c1cc(-c2ccc(Cl)cc2)nc2ccccc12)C1CCCCN1 (stereo not given)	115.0	155.0*	8.2	59.0*
C#CCOCCOCCOCCNc1nc(N2CCN(C(=O)C(Cc3cc4ccccc4[nH]3)n3cc(C(N)Cc4ccc(O)cc4)nn3)CC2)nc(N2CCN(C(=O)C(Cc3cc4ccccc4[nH]3)n3cc(C(N)Cc4ccc(O)cc4)nn3)CC2)n1 (stereo not given)	98.0	298.0*	·	179.0*
O=C(O)COc1ccc(/C=N/NC(=O)c2ccc(-c3csc(Nc4ccc(Cl)cc4)n3)cc2)cc1	60.0*[inhibitor]	73.0	-2.4	-7.0
O=C(NCCc1nnc2ccc(SCC(=O)N3CCCC3)nn12)c1ccccc1	101.0	104.0	-8.4	1.0
CCC(=O)N(CCc1ccccc1)Cc1cc2ccc(OC)cc2[nH]c1=O	101.0	102.0	16.9	2.0
CCOC(=O)c1sc(N2C(=O)C(O)=C(C(=O)c3ccco3)C2c2ccc([N+](=O)[O-])cc2)nc1C (stereo not given)	100.0	95.0	-8.3	0.0
Cc1cccc(OCc2n(CC(=O)OC3CC(C)CCC3C(C)C)c3ccccc3[n+]2C)c1 (stereo not given)	103.0	183.0*	0.2	30.0
CCN1CCCC1CNC(=O)c1ccc2c(c1)NC(=O)/C(=C\c1ccc(C)cc1)S2 (stereo not given)	106.0	194.0*	-4.7	43.0*
CC(=O)Nc1cc(C(=O)CSc2nnc(C3CC3)n2C2CC2)ccc1O	·	·	3.5	·
CCOC(=O)c1c(S(=O)(=O)N(C)Cc2ccco2)c(C)n(C)c1C	30.0*[inhibitor]	43.0*[inhibitor]	6.0	-53.0
COC(=O)Cc1ccc(NC(=S)N2CCN(CCO)CC2)cc1	·	·	12.0	·
CCN(CC(=O)NCc1cccs1)C(=O)c1ccc(S(=O)(=O)Nc2ccccc2Cl)cc1	·	·	9.2	·
CCCCOC(=O)/C(=C\c1ccc([N+](=O)[O-])o1)NC(=O)c1ccccc1	88.0	95.0	-0.3	3.0
O=C(Nc1cc2cccc([N+](=O)[O-])c2oc1=O)c1cccs1	87.0	-8.0*	-7.8	1.0
Cc1c(C)n(C)c2ccc(C(=O)NCCCN3CCN(c4ccccc4F)CC3)cc12	107.0	158.0*	5.9	21.0
O=C(Nc1ccnn1C1CCN(C(=O)c2cccc(C(F)(F)F)c2)CC1)C1CC1	100.0	99.0	-5.6	0.0
O=[N+]([O-])c1ccc(N/N=C/c2sc(N3CCOCC3)nc2-c2ccccc2)c(S(=O)(=O)Nc2ccccc2Cl)c1	91.0	·	-0.8	63.0*
CCOC(=O)CCC(NC(=O)CCCCCCCCC(=O)NC(CCC(=O)OCC)C(=O)OCC)C(=O)OCC (stereo not given)	107.0	110.0	10.2	1.0
CC(C)c1ccc(N2C(=O)CC(NNC(=O)c3cccnc3)C2=O)cc1 (stereo not given)	90.0	93.0	-8.0	-6.0
SMILES	MEKK3 PB1 HTS	MEKK2 WT-MEK5	Arrestin-AP2 inh	MEKK2 mut-MEK5
CN1/C(=C\C=C2/SC(=S)N(CC(=O)O)C2=O)C(C)(C)c2ccccc21	145.0*	805.0*	-17.7	880.0*
COc1ccccc1C1CC(c2cccc(NS(C)(=O)=O)c2)=NN1S(=O)(=O)c1ccccc1 (stereo not given)	88.0	91.0	-10.0	-14.0
CC(C)Cn1c(N)c(C(=O)CSc2ncnc3sc4c(c23)CCCC4)c(=O)n(C)c1=O	94.0	90.0	-3.7	-6.0
CCOc1ccccc1NC(=O)Cn1c(=O)n(-c2ccccc2)c(=O)c2oc3ccccc3c21	96.0	5.0*	-3.8	10.0
O=C(NCCN1C(=O)S/C(=C\c2cccc(Cl)c2Cl)C1=O)C1=COCCO1	96.0	93.0	36.9	-9.0
CCN1C(=O)/C(=C/N2CCc3ccccc32)SC1=S	92.0	94.0	70.2*	-5.0
CCC12CC3CC(C1)CC(C(=O)Nc1nn[nH]n1)(C3)C2	88.0	90.0	-2.9	-9.0
COc1cc(N)c(Cl)cc1C(=O)OCC(=O)N1CCCCCC1	·	·	26.9	·
COc1ccc(C(CNC(=O)c2ccc(S(=O)(=O)Nc3ccc(F)cc3)cc2)N(C)C)cc1 (stereo not given)	108.0	119.0	16.6	31.0*
